# Measurements: ChEMBL document CHEMBL2413022, “3-Aryl-4-acyloxyethoxyfuran-2(5H)-ones as inhibitors of tyrosyl-tRNA synthetase: synthesis, molecular docking and antibacterial evaluation” (Bioorg Med Chem, 2013)
# How the values were obtained:
# [1] = Inhibition of Staphylococcus aureus tyrosyl-tRNA synthetase expressed in Escherichia coli using L-[ring-3,5-3H] tyrosine as substrate preincubated for 10 mins by liquid scintillation counting analysis
# Procedure, shortened: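 Enzyme purified to about 98% (SDS–PAGE). Aminoacylation at 37 °C, final 100 mM Tris/Cl pH 7.9, 50 mM KCl. TyrRS (0.2 nM) preincubated with a range of inhibitor concentrations for 10 min at room temperature, then pre-warmed mixture added. Aliquots quenched in ice-cold 7% TCA at set intervals, filtered, counted by liquid scintillation.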
# [2] = test system: Escherichia coli; assay: Antibacterial activity against Escherichia coli ATCC 35218 by MTT assay; assay type: functional
# Procedure, shortened: (§1)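 LB medium; inoculum about 10⁵ cfu/mL added to serially diluted compound (medium-only blank) and incubated at 37 °C. Then MTT in PBS (3 mg/mL) added, 4–5 h at room temperature. Medium removed, dye extracted 8–10 h in 10% SDS with 5% isopropanol and HCl. Read OD 570 nm, control OD kept at 1.0–2.0; MIC50 taken from absorbance.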
# [3] = test system: Staphylococcus aureus; assay: Antibacterial activity against Staphylococcus aureus ATCC 25923 by MTT assay; assay type: functional; procedure, shortened: as §1
# [4] = test system: Pseudomonas aeruginosa; assay: Antibacterial activity against Pseudomonas aeruginosa ATCC 27853 by MTT assay; assay type: functional; procedure, shortened: as §1
# [5] = test system: Candida albicans; assay: Antifungal activity against Candida albicans ATCC 10231 by MTT assay; assay type: functional
# Procedure, shortened: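 LB medium; inoculum about 10⁵ cfu/mL with serially diluted compound (medium-only blank), incubated at 28 °C. MTT in PBS (3 mg/mL) added, 4–5 h at room temperature. Dye extracted 8–10 h in 10% SDS with 5% isopropanol and HCl. OD read at 570 nm, control OD 1.0–2.0; MIC50 from absorbance.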
Compound,IC50 [1] [µM],MIC50 [2] [µg/mL],MIC50 [3] [µg/mL],MIC50 [4] [µg/mL],MIC50 [5] [µg/mL]
CCCC(=O)OCCOC1=C(c2ccccc2)C(=O)OC1,84.6,> 100,41.3,98.1,88.7
CCCCCC(=O)OCCOC1=C(c2ccccc2)C(=O)OC1,47.8,> 100,43,60.8,21.4
CCCCCCCC(=O)OCCOC1=C(c2ccccc2)C(=O)OC1,41,48.8,> 100,56.8,> 100
O=C1OCC(OCCOC(=O)c2ccccc2)=C1c1ccccc1,12.8,> 100,17.8,13.4,> 100
O=C1OCC(OCCOC(=O)c2ccc3ccccc3c2)=C1c1ccccc1,17.7,> 100,21.9,18.1,> 100
O=C1OCC(OCCOC(=O)c2ccc3cc(O)ccc3c2)=C1c1ccccc1,16.8,> 100,16.1,15.8,> 100
COc1ccccc1C(=O)OCCOC1=C(c2ccccc2)C(=O)OC1,64.7,> 100,> 100,73.6,> 100
Cc1cccc(C(=O)OCCOC2=C(c3ccccc3)C(=O)OC2)c1,8.1,> 100,15.8,16.7,> 100
Cc1ccc(C(=O)OCCOC2=C(c3ccccc3)C(=O)OC2)cc1,17.8,> 100,18.3,37.7,23.4
O=C1OCC(OCCOC(=O)c2ccc(F)cc2)=C1c1ccccc1,7.5,> 100,8.2,13.8,18.1
O=C1OCC(OCCOC(=O)c2ccc(Cl)cc2)=C1c1ccccc1,8.8,> 100,17.2,14.5,78.4
O=C1OCC(OCCOC(=O)c2ccc(O)cc2O)=C1c1ccccc1,50.2,> 100,15.3,36.7,> 100
O=C1OCC(OCCOC(=O)c2ccc(O)c(O)c2)=C1c1ccccc1,75.3,> 100,19.9,> 100,> 100
O=C1OCC(OCCOC(=O)c2cc(O)cc(O)c2)=C1c1ccccc1,6.7,> 100,2.2,14.4,> 100
O=C(Cc1cccc(Cl)c1)OCCOC1=C(c2ccccc2)C(=O)OC1,> 100,> 100,> 100,83.1,> 100
O=C(Cc1ccc(F)cc1)OCCOC1=C(c2ccccc2)C(=O)OC1,93.6,> 100,16.5,> 100,> 100
O=C(Cc1ccc(Br)cc1)OCCOC1=C(c2ccccc2)C(=O)OC1,48.1,78.7,15.4,22,> 100
O=C(Cc1ccc(O)cc1)OCCOC1=C(c2ccccc2)C(=O)OC1,> 100,53.6,22.5,68.1,> 100
COc1ccc(CC(=O)OCCOC2=C(c3ccccc3)C(=O)OC2)cc1OC,83.8,> 100,> 100,> 100,92.3
O=C(Cc1ccc(O)cc1)OCCOC1=C(c2ccc(Cl)cc2)C(=O)OC1,7.9,> 100,27.4,15.5,> 100
O=C(Cc1ccc(F)cc1)OCCOC1=C(c2ccc(Cl)cc2)C(=O)OC1,5.7,> 100,14.9,13.2,15.6
CC(=O)N1CCN(c2ccc(OCC3COC(Cn4ccnc4)(c4ccc(Cl)cc4Cl)O3)cc2)CC1 (centres undefined) [KETOCONAZOLE],–,–,–,–,3.8
CCn1cc(C(=O)O)c(=O)c2cc(F)c(N3CCNCC3)cc21 [NORFLOXACIN],–,–,–,2.1,–

# Further compounds by falling MIC50 [2], results first:
IC50 [1] [µM],MIC50 [2] [µg/mL],MIC50 [3] [µg/mL],MIC50 [4] [µg/mL],MIC50 [5] [µg/mL],Compound
9.3,45.6,13.3,17.7,> 100,O=C(Cc1ccc(Cl)cc1)OCCOC1=C(c2ccc(Cl)cc2)C(=O)OC1
4.3,23.3,17.5,2.4,> 100,O=C1OCC(OCCOC(=O)c2cccc(C(F)(F)F)c2)=C1c1ccccc1
11.2,19.5,23.3,21.3,23,O=C1OCC(OCCOC(=O)c2ccc(O)cc2)=C1c1ccccc1
> 100,19.3,> 100,90.2,> 100,Cc1ccccc1C(=O)OCCOC1=C(c2ccccc2)C(=O)OC1
26,18.6,22.8,44.8,> 100,O=C1OCC(OCCOC(=O)c2cccnc2)=C1c1ccccc1
56.8,17.9,72.9,52.7,> 100,O=C1OCC(OCCOC(=O)c2ccccc2Cl)=C1c1ccccc1
18.2,17.5,24.3,35.5,> 100,O=C1OCC(OCCOC(=O)c2ccccc2[N+](=O)[O-])=C1c1ccccc1
3.5,16.6,13.6,4.6,4.2,O=C(Cc1cccc(Br)c1)OCCOC1=C(c2ccc(Cl)cc2)C(=O)OC1
41.4,15.7,24.9,47.8,> 100,O=C1OCC(OCCOC(=O)c2ccccc2O)=C1c1ccccc1
16.7,14.3,13,20.6,13.1,O=C(Cc1ccc(Br)cc1)OCCOC1=C(c2ccc(Cl)cc2)C(=O)OC1
5.2,13.9,24.8,2.9,> 100,O=C1OCC(OCCOC(=O)c2cc(Cl)ccc2Cl)=C1c1ccccc1
16.5,12.8,18.2,21.3,22.9,O=C1OCC(OCCOC(=O)c2ccc(Cl)cc2Cl)=C1c1ccccc1
> 100,9.4,> 100,> 100,> 100,O=C1OCC(OCCOC(=O)c2cccc([N+](=O)[O-])c2)=C1c1ccccc1
1.1,7.6,5.2,2.5,2.5,O=C(Cc1cccc(Cl)c1)OCCOC1=C(c2ccc(Cl)cc2)C(=O)OC1
5.2,5,24.5,11.4,2.7,O=C1OCC(OCCOC(=O)c2ccc([N+](=O)[O-])cc2)=C1c1ccccc1
0.9,4.3,2,1.5,1.2,O=C1OCC(OCCOC(=O)c2cccc(Cl)c2)=C1c1ccc(Cl)cc1
–,3.5,1.5,–,–,NC[C@H]1O[C@H](O[C@H]2[C@H](O)[C@@H](O[C@H]3O[C@H](CO)[C@@H](O)[C@H](N)[C@H]3O)[C@H](N)C[C@@H]2N)[C@H](O)[C@@H](O)[C@@H]1O [KANAMYCIN]
33.4,2.9,19.9,22.7,95.4,O=C1OCC(OCCOC(=O)c2ccc(Cl)c(Cl)c2)=C1c1ccccc1
